High-throughput results: PubChem BioAssay, Johns Hopkins Ion Channel Center
RGS4 block = inhibitors of human RGS4; P49798; HEK293 M3R/RGS4 inducible, Fluo-4 calcium flux; stronger effect = higher value; triggered by carbachol at its EC20; B-score at 10 µM; actives 0.45% (n = 310,000); AID 463165;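 active = B-score, a plate-corrected calcium signal, over three deviations above library mean, with baseline fluorescence within five deviations of library mean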;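 note: RGS4 expression induced by doxycycline in cells with stable M3 receptor; B-score is computed from the integrated fluorescence ratio over baseline after carbachol; higher B-score means a larger calcium signal and so more RGS4 inhibition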
Target sequence (P49798 whole entry, looked up): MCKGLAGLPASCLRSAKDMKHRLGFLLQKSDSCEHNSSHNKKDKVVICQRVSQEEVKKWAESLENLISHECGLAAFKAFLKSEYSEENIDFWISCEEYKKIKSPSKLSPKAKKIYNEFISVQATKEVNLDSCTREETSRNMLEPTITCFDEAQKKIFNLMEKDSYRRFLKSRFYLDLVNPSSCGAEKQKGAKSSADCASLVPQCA
MrgX1 antagonist = human MrgX1 receptor antagonism, primary screen; actives 1.3% (n = 310,000); B-score at 10 µM; Q96LB2; MRGX1-HEK293 calcium flux, Fluo-4, BAM8-22 antagonism; stronger effect = lower value;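 active = calcium-response B-score plate-corrected more than 3 library SD below zero, starting fluorescence within 5 deviations, no agonist response on first addition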;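 note: peak minus trough fluorescence over baseline after final BAM8-22 challenge near maximal dose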
Target sequence (Q96LB2 whole entry, looked up): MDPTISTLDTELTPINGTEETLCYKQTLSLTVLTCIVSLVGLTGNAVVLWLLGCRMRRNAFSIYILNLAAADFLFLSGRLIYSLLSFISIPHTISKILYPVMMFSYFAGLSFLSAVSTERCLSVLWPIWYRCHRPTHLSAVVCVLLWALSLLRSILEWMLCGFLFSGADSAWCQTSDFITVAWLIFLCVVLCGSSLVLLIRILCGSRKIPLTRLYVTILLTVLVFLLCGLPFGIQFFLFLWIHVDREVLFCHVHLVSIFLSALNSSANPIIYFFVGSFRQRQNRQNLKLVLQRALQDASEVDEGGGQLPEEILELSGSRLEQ
MrgX1 allo act = human MrgX1 positive allosteric modulation, primary screen; Q96LB2; MrgX1-HEK293, Fluo-4 calcium flux, FDSS; stronger effect = higher value; B-score at 10 µM; actives 0.63% (n = 310,000); AID 588675;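 active = plate-corrected calcium response at least 3 library SD above typical, normal starting fluorescence, not activating the receptor alone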;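 note: compound read alongside a low EC10 to EC30 dose of BAM8-22 agonist; peak minus trough fluorescence over baseline measured at the second addition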
MrgX1 ag = agonists of human MrgX1 receptor. Q96LB2. MrgX1-HEK293 cells, Fluo-4 calcium fluorescence, agonist mode; stronger effect = higher value. B-score at 10 µM. actives 0.44% (n = 310,000). AID 588627;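 active = calcium response B-score plate-corrected fluorescence ratio at least 3 library SD, with starting fluorescence B-score inside 5 SD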
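times = overnight plating, then 30 min 37 °C plus 30 min room-temperature dye loading | assay system = stable human MrgX1 HEK293 cell line | input = fifteen thousand cells per well | signal = kinetic calcium dye fluorescence, Fluo-4 NW | dosing = compound delivered in addition one of three | read-out = B-scored fluorescence response ratio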
RGS4 pot = RGS4 potentiation or activation; AID 463111; actives 0.92% (n = 310,000); B-score at 10 µM; HEK293 M3R/inducible RGS4, carbachol calcium flux Fluo4; stronger effect = lower value;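 active = B-score of the integrated calcium signal more than 4 SD below the library mean, with starting fluorescence not abnormally high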;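 note: negative B-score means reduced calcium response which marks RGS4 activation or potentiation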
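Detection: kinetic calcium fluorescence imaging with Fluo4-AM dye, 2 µM / Material: HEK293 cells with stable M3R and inducible RGS4 / Schedule: recording 10 s baseline at 1 Hz, 100 s post-agonist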
RGS4 block valid = RGS4 inhibitor validation; HEK293 M3R/RGS4, carbachol calcium Fluo-4 fluorescence; carbachol added at its EC20; 0 = buffer wells, 100 = carbachol control; shares compounds with RGS4 block; actives 65% (n = 1,700); AID 492999; calcium response, % at 10 µM;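 active = duplicate-averaged calcium response above the buffer-only control mean plus 5 SD of those controls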;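 note: integrated fluorescence ratio F max minus min over baseline F0; higher response in RGS4-induced cells means RGS4 inhibition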
RGS4 uninduced = checks RGS4 inhibitor effects in non-induced HEK293 M3R cells; shares compounds with RGS4 block; carbachol calcium Fluo-4; submaximal (EC20) carbachol stimulus; buffer wells 0%, carbachol control wells 100%; activity (percent), % at 10 µM; actives 20% (n = 1,900); AID 493000; call rule not given here;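 note: RGS4 induction absent so cells express M3R without RGS4; higher means more calcium signal and flags a non-specific hit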
RGS4 inh ctr2 = second counter-screen for RGS4 inhibitors: non-induced cells without carbachol; shares compounds with RGS4 block; HEK293 M3R/RGS4 non-induced, Fluo-4 calcium, no carbachol; normalised: buffer wells 0%, carbachol wells 100%; calcium response (agonist-mode artifact), % at 10 µM; actives 22% (n = 1,900); AID 493001;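 active = duplicate-averaged calcium rise in uninduced cells above buffer wells' mean plus 5 SD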
Starred values were filed as active, the others as inactive; i = inactive; nt = no result shown. Only some compounds are listed: those with a hit (about 3.5% of all), similar ones and a draw of the others.

SMILES	RGS4 block	MrgX1 antagonist	MrgX1 allo act	MrgX1 ag	RGS4 pot	RGS4 block valid	RGS4 uninduced	RGS4 inh ctr2
O=C(NCCN1C(=O)S/C(=C\c2ccc(Cl)c(Cl)c2)C1=O)C1COc2ccccc2O1 (stereo not drawn)	4.9*	i	i	i	i	8.0%*	i	i
O=C(/C=C/c1ccnc2ccccc12)c1cccs1	14*	i	i	i	i	18%*	41%*	i
CC(=O)NCCn1c(SCC(=O)NCCC2=CCCCC2)nc2ccccc2c1=O	i	i	i	i	i	nt	nt	nt
CC(=O)C1=C(C)OC(N)=C(C#N)C1c1cccc([N+](=O)[O-])c1 (stereo not drawn)	7.2*	i	i	i	i	i	i	i
O=C(CSc1nnc(CNC(=O)c2c(F)cccc2F)o1)Nc1ccc2c(c1)OCCO2	i	i	i	i	i	nt	nt	nt
Cc1ccc(C2CC2c2n[nH]c(=S)n2-c2ccc(Cl)cc2)cc1 (stereo not drawn)	i	i	i	i	i	nt	nt	nt
CCOc1cc(N2CCOCC2)c(OCC)cc1NC(=O)COC(=O)CCOc1cc(C)ccc1C	i	i	i	i	i	nt	nt	nt
O=C(NC1CCN(S(=O)(=O)c2ccc(F)cc2)CC1)c1cccnc1	i	i	i	i	i	nt	nt	nt
N#Cc1ccc(COc2cccc3cccnc23)cc1	i	i	i	i	i	nt	nt	nt
NS(=O)(=O)c1cccc(NC(=O)COC(=O)c2cc(-c3ccc(Cl)cc3)nc3ccccc23)c1	5.6*	i	i	i	i	14%*	i	i
CC(C)(C)C(=O)CN1C(=O)NC2(CCCc3ccccc32)C1=O (stereo not drawn)	i	i	i	i	i	nt	nt	nt
CC(C)C1Cc2c(sc3c2c(=O)n(-c2ccccc2)c2n[nH]c(=S)n32)CO1 (stereo not drawn)	i	i	i	i	i	nt	nt	nt
CCn1c(=O)c([N+](=O)[O-])c(N2CCN(Cc3ccc4c(c3)OCO4)CC2)c2ccccc21	i	i	i	i	i	nt	nt	nt
Cc1cc(Cl)ccc1N(CC(=O)N=Nc1c(O)[nH]c2ccccc12)S(C)(=O)=O	4.9*	i	i	i	i	5.5%*	i	i
CC(CN1CCOCC1)OC(=O)C(C)(c1ccccc1)c1ccccc1 (stereo not drawn)	i	i	i	i	i	nt	nt	nt
CCOC(=O)CSC1=NC(=O)/C(=C/c2ccc(Br)cc2)S1	i	i	i	i	i	nt	36%*	i
Cc1ccc(N2C(=O)/C(=C/c3cccnc3)SC2=S)cc1	i	i	i	i	i	nt	i	i
CSc1ccccc1OCc1cc(C(=O)NCCC2CCCCO2)no1 (stereo not drawn)	11*	i	i	i	i	i	i	i
O=C(COc1ccc(S(=O)(=O)N2CCOCC2)cc1Cl)NCC1CCCO1 (stereo not drawn)	i	i	i	i	i	nt	nt	nt
CCCCCCCCCC(=O)N/N=C(\C)c1cccnc1	i	i	i	i	i	nt	nt	nt
Cc1cccc(NC(=O)CSCC(=O)NNC(=O)c2ccoc2C)c1	i	i	i	i	i	nt	nt	nt
O=C(COc1ccc([N+](=O)[O-])cc1)NCCC1=CCCCC1	5*	i	i	i	i	i	i	i
CC(CCc1ccccc1)NC(=O)CN1CCN(c2ccccc2)CC1 (stereo not drawn)	i	i	i	i	i	nt	nt	nt
CC(OC(=O)c1cnccn1)C(=O)c1ccccc1 (stereo not drawn)	i	i	i	i	i	nt	nt	nt
CCOc1ccccc1NS(=O)(=O)c1ccc(-c2cnc(C3CC3)o2)cc1	i	i	i	i	i	nt	nt	nt
SMILES	RGS4 block	MrgX1 antagonist	MrgX1 allo act	MrgX1 ag	RGS4 pot	RGS4 block valid	RGS4 uninduced	RGS4 inh ctr2
O=C(NCc1ccco1)c1cc2nc(-c3ccc4c(c3)OCO4)cc(C(F)(F)F)n2n1	4.7*	i	i	i	i	i	i	16%*
CCc1ccccc1N(C(=O)Cn1nnc2ccccc21)C(C(=O)NCCOC)c1ccco1 (stereo not drawn)	i	i	i	i	i	nt	nt	nt
COCCCNC(=O)C(C)N1c2cccc3cccc(c23)S1(=O)=O (stereo not drawn)	i	i	i	i	i	nt	nt	nt
O=C(COc1cccc(Br)c1)N/N=C/C(=O)c1ccccc1	4.7*	i	i	i	i	8.0%*	i	i
C=CCNC(=S)NNc1nc2c(c(=O)[nH]1)C1(CCCCC1)Cc1ccccc1-2	11*	i	i	i	i	34%*	i	i
CCOc1ccc(C(NC(=O)CC)c2c(O)ccc3ccccc23)cc1 (stereo not drawn)	i	i	i	i	i	nt	nt	nt
CCOC(=O)CC(=O)CSc1nc2ccc(OC)cc2cc1C	i	i	i	i	i	nt	nt	nt
Cc1cc(C)cc(NC2=NCC(=O)N2Cc2ccccc2)c1	5.3*	i	i	i	i	i	i	i
c1csc(C2Nc3cccc4cccc(c34)N2)c1	6.1*	i	i	i	i	i	i	i
O=C(NNC(=O)c1ccc(S(=O)(=O)N2CCOCC2)cc1)c1ccccc1	i	i	i	i	i	nt	nt	nt
COc1ccc(C(=O)N/C(=C\c2cn(C)c3ccccc23)C(=O)N2CCOCC2)cc1	i	i	i	i	i	nt	nt	nt
CCN(CC)CCN(C(=O)c1ccc2c(c1)CCCC2)c1nc2cc(OC)c(OC)cc2s1	5.3*	i	i	i	i	i	i	i
Cc1ncc(CO)c(/C=N/NC(=O)c2ccc(O)cc2)c1O	i	i	i	i	i	nt	i	8.0%*
O=C(COc1coc(CN2CCCc3ccccc32)cc1=O)Nc1cccc([N+](=O)[O-])c1	i	i	i	i	i	nt	nt	nt
O=C1c2[nH]nc(-c3ccccc3O)c2C(c2ccccc2F)N1Cc1ccco1 (stereo not drawn)	16*	i	i	i	i	34%*	40%*	i
